This sample holds only a part of the variants without activity.
B1: tRNA (parent)
chain: GUUCCGUUGGCGUAAUGGUAACGCGUCUCCCUCCUAAGGAGAAGACUGCGGGUUCGAGUCCCGUACGGAACG

Variants of: B1
Test: yeast fitness relative to wild type (ratio to wild type); higher = fitter; tRNA-Arg(CCU), competitive growth, 37 C, YPD
Outline: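 Variants of the tRNA-Arg(CCU) gene, chemically synthesised with a 3% per-site mutation rate at 69 sites, were placed at the native genomic locus in Saccharomyces cerevisiae. The pooled strains were competed in YPD at 37°C for 24 hours in six parallel replicates. Gene amplicons from the start population and from each end population were read by 100-nucleotide paired-end sequencing. Darwinian fitness relative to wild type came from changes in genotype frequencies; genotypes needed ≥ 100 starting reads, and estimates < 0.5 were set to 0.5.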

Variant | yeast fitness
C11G C30A G52A A65U | ≤ 0.5
C11G C24G U54C G67C | ≤ 0.5
C11G G18A G23A | ≤ 0.5
C11G U13G A69C | 0.531
C11G G23C A36G A37G | 0.774
C11G A20G C33U A37U | ≤ 0.5
C11G G12A C31G U59G A65G | ≤ 0.5
C11G C30A A42C C61A | ≤ 0.5
C11G G51C | 0.58
C11G A36C G68C | ≤ 0.5
C11A U19A C29A U32A G48C C55G | ≤ 0.5
C11G C46G A57U | 0.624
C11A U35G | 0.514
C11G A15G U26A U32A G38A A40C G52A | ≤ 0.5
C11A U16C C33U A37C | ≤ 0.5
C11G C24U A57G G68C | ≤ 0.5
C11G A20C C24G G58A G67C | ≤ 0.5
C11G G23C C49A C66G | ≤ 0.5
C11G C24U U28C G51A | ≤ 0.5
C11G G25A A37U | 0.573
C11G | 0.661

Variant | yeast fitness
C11G C30U G67C | ≤ 0.5
C11G U13A U16G U26A C66U | ≤ 0.5
C11A U47C G51C | ≤ 0.5
C11G G23C C49U G56A G63A | ≤ 0.5
C11G A14G A15U G23C G68C | ≤ 0.5
C11A U16C G18C A36G G56C | ≤ 0.5
C11G C24U C34A A37C C55G | 0.526
C11G A21G C34G A40C | ≤ 0.5
C11G C27U A43C A65U | ≤ 0.5
C11G G25A U32C G50A G51U U59A U64A | 0.628
C11G U13G C62G | ≤ 0.5
C11G C24G G51C | 0.611
C11A U16C A21G | ≤ 0.5
C11G C34U C66U | ≤ 0.5
C11G A36U A42G A43C | 0.527
C11G A21G A40G G58A C62G | ≤ 0.5
C11G A45C A65C | ≤ 0.5
C11G A36C G38U G56A | ≤ 0.5
C11G C49U | 0.631
C11G C49A | 0.522
C11A U32A C33U | 0.548

Variant | yeast fitness
C11G G41A A69U | ≤ 0.5
C11A U32C A70C | 0.549
C11G G18U C22U G39C C49G A57U A69U | ≤ 0.5
C11G A14U C34A A69C | ≤ 0.5
C11G C46U | 0.752
C11G C33G A37U A45U | 0.64
C11G U16A C60A | ≤ 0.5
C11G C29U C66A | ≤ 0.5
C11G A37G G38A A45U A70G | ≤ 0.5
C11G A14U C34A | 0.528
C11G G18C U26C C31G C46U C55U | ≤ 0.5
C11G C31A C55U | ≤ 0.5
C11A U28A C61G C62G | 0.556
C11G C29U U35C C66A | ≤ 0.5
C11G U13G A21G | 0.785
C11A U16C G18C A45C A57C G68C | 0.546
C11G A20G G44C U54C C62A | 0.87
C11G C27U A36U G48C C49U | 0.717
C11G A15U C24G A40G C62U | ≤ 0.5
C11G C29G U32G G38A U53C | ≤ 0.5
C11G A14G | 0.529

Variant | yeast fitness
C11A U16C U32G G48A C49G C55A | ≤ 0.5
C11G A14G U26A U35A | ≤ 0.5
C11A U19G A36G | 0.521
C11G C62U G63A | ≤ 0.5
C11G A21U C24G G51A G68A | ≤ 0.5
C11G A14C G23C G41C C61A | ≤ 0.5
C11G A57U | ≤ 0.5
C11G A57G | 0.624
C11G C31G | 0.555
C11G C31A | 0.508
C11G A21G A40G A69U | ≤ 0.5
C11G A15G C33G A37G U54A | ≤ 0.5
C11G A43C | 0.63
C11G C62G | 0.642
C11G A14U A36U G38C | 0.553
C11G C49U C62U A70U | ≤ 0.5
C11G A45U | 0.666
C11G A45C | 0.59
C11G C29U C34U | 0.506
C11G C27G U28G | 0.626
C11A U28C C29U C34G A36G | ≤ 0.5

— the RNAGym collection of RNA variant scans (doi:10.1126/science.aae0568)
